Source: ChEMBL document CHEMBL1811814, “Synthesis and evaluation of indole, pyrazole, chromone and pyrimidine based conjugates for tumor growth inhibitory activities--development of highly efficacious cytotoxic agents” (Eur J Med Chem, 2010)

Key:
Type in all cases: functional
Set-up in all cases: scale not given: the % may be the effect or the level left
[1] = test system: SK-OV-3; test: Growth inhibition of human SKOV3 cells assessed tumor cell growth at 10^-5 M
In short: (§1)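 NCI 60-human-tumor-cell-line panel screen. Each compound was tested at a single concentration of 10^-5 M, and percent growth of tumor cells was recorded for each cell line. Growth inhibition was expressed from these percent-growth values.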

[2] = test system: TK-10; test: Growth inhibition of human TK10 cells assessed tumor cell growth at 10^-5 M
In short: (§2)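 Single-dose screen at 10^-5 M across the 60 human tumor cell line panel, run to NCI standards. The value is the percent growth of each cell line in the presence of compound. Compounds active at this dose moved on to five-concentration testing (10^-4 to 10^-8 M).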

[3] = test system: HCT-15; test: Growth inhibition of human HCT15 cells assessed tumor cell growth at 10^-5 M; in short: as §1
[4] = test system: SF-268; test: Growth inhibition of human SF268 cells assessed tumor cell growth at 10^-5 M; in short: as §1
[5] = test system: SK-MEL-2; test: Growth inhibition of human SK-MEL-2 cells assessed tumor cell growth at 10^-5 M; in short: as §1
[6] = test system: A549; test: Growth inhibition of human A549 cells assessed tumor cell growth at 10^-5 M; in short: as §1
[7] = test system: EKVX; test: Growth inhibition of human EKVX cells assessed tumor cell growth at 10^-5 M; in short: as §1
[8] = test system: UACC-62; test: Growth inhibition of human UACC62 cells assessed tumor cell growth at 10^-5 M; in short: as §2
[9] = test system: HT-29; test: Growth inhibition of human HT-29 cells assessed tumor cell growth at 10^-5 M; in short: as §1
[10] = test system: LOX IMVI; test: Growth inhibition of human LOXIMVI cells assessed tumor cell growth at 10^-5 M; in short: as §1
[11] = test system: NCI-H322M; test: Growth inhibition of human NCI-H322M cells assessed tumor cell growth at 10^-5 M; in short: as §1
[12] = test system: SN12C; test: Growth inhibition of human SN12C cells assessed tumor cell growth at 10^-5 M; in short: as §1
[13] = test system: U-251; test: Growth inhibition of human U251 cells assessed tumor cell growth at 10^-5 M; in short: as §2
[14] = test system: MDA-MB-435; test: Growth inhibition of human MDA-MB-435 cells assessed tumor cell growth at 10^-5 M; in short: as §1
[15] = test system: PC-3; test: Growth inhibition of human PC3 cells assessed tumor cell growth at 10^-5 M; in short: as §1
[16] = test system: T47D; test: Growth inhibition of human T47D cells assessed tumor cell growth at 10^-5 M; in short: as §2
[17] = test system: HL-60(TB); test: Growth inhibition of human HL-60(TB) cells assessed tumor cell growth at 10^-5 M
In short: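 HL-60(TB), part of the 60-line panel, tested at a single concentration of 10^-5 M. The read-out is percent tumor cell growth relative to untreated growth.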

[18] = test system: HOP-92; test: Growth inhibition of human HOP92 cells assessed tumor cell growth at 10^-5 M; in short: as §1
[19] = test system: SK-MEL-5; test: Growth inhibition of human SK-MEL-5 cells assessed tumor cell growth at 10^-5 M; in short: as §1
[20] = test system: OVCAR-5; test: Growth inhibition of human OVCAR5 cells assessed tumor cell growth at 10^-5 M; in short: as §1
[21] = test system: SF-539; test: Growth inhibition of human SF539 cells assessed tumor cell growth at 10^-5 M; in short: as §1
[22] = test system: NCI-H23; test: Growth inhibition of human NCI-H23 cells assessed tumor cell growth at 10^-5 M; in short: as §1
[23] = test system: UACC-257; test: Growth inhibition of human UACC257 cells assessed tumor cell growth at 10^-5 M; in short: as §2
[24] = test system: COLO 205; test: Growth inhibition of human COLO205 cells assessed tumor cell growth at 10^-5 M; in short: as §1
[25] = test system: K562; test: Growth inhibition of human K562 cells assessed tumor cell growth at 10^-5 M; in short: as §1
[26] = test system: SNB-75; test: Growth inhibition of human SNB75 cells assessed tumor cell growth at 10^-5 M; in short: as §2
[27] = test system: NCI-H226; test: Growth inhibition of human NCI-H226 cells assessed tumor cell growth at 10^-5 M; in short: as §1
[28] = test system: M14; test: Growth inhibition of human M14 cells assessed tumor cell growth at 10^-5 M; in short: as §1
[29] = test system: CAKI-1; test: Growth inhibition of human Caki1 cells assessed tumor cell growth at 10^-5 M; in short: as §1
[30] = test system: KM12; test: Growth inhibition of human KM12 cells assessed tumor cell growth at 10^-5 M; in short: as §1
[31] = test system: RXF 393; test: Growth inhibition of human RXF393 cells assessed tumor cell growth at 10^-5 M; in short: as §1
[32] = test system: OVCAR-3; test: Growth inhibition of human OVCAR3 cells assessed tumor cell growth at 10^-5 M; in short: as §1
[33] = test system: HCT-116; test: Growth inhibition of human HCT116 cells assessed tumor cell growth at 10^-5 M; in short: as §1
[34] = test system: NCI-H460; test: Growth inhibition of human NCI-H460 cells assessed tumor cell growth at 10^-5 M; in short: as §1
[35] = test system: IGROV-1; test: Growth inhibition of human IGROV1 cells assessed tumor cell growth at 10^-5 M; in short: as §1
[36] = test system: OVCAR-4; test: Growth inhibition of human OVCAR4 cells assessed tumor cell growth at 10^-5 M; in short: as §1
[37] = test system: SW-620; test: Growth inhibition of human SW620 cells assessed tumor cell growth at 10^-5 M; in short: as §2
[38] = test system: DU-145; test: Growth inhibition of human DU145 cells assessed tumor cell growth at 10^-5 M; in short: as §1
[39] = Growth inhibition of human Hs 578T cells assessed tumor cell growth at 10^-5 M; in short: as §1
[40] = test system: UO-31; test: Growth inhibition of human UO31 cells assessed tumor cell growth at 10^-5 M; in short: as §2
[41] = test system: MDA-MB-468; test: Growth inhibition of human MDA-MB-468 cells assessed tumor cell growth at 10^-5 M; in short: as §1
[42] = test system: ACHN; test: Growth inhibition of human ACHN cells assessed tumor cell growth at 10^-5 M; in short: as §1
[43] = test system: MCF7; test: Growth inhibition of human MCF7 cells assessed tumor cell growth at 10^-5 M; in short: as §1
[44] = test system: MDA-MB-231; test: Growth inhibition of human MDA-MB-231 cells assessed tumor cell growth at 10^-5 M; in short: as §1
[45] = test system: NCI/ADR-RES; test: Growth inhibition of human NCI/ADR-RES cells assessed tumor cell growth at 10^-5 M; in short: as §1
[46] = test system: Malme-3M; test: Growth inhibition of human MALME-3M cells assessed tumor cell growth at 10^-5 M; in short: as §1
[47] = test system: SK-MEL-28; test: Growth inhibition of human SK-MEL-28 cells assessed tumor cell growth at 10^-5 M; in short: as §1
[48] = test system: OVCAR-8; test: Growth inhibition of human OVCAR8 cells assessed tumor cell growth at 10^-5 M; in short: as §1
[49] = test system: HOP-62; test: Growth inhibition of human HOP62 cells assessed tumor cell growth at 10^-5 M; in short: as §1
[50] = test system: MOLT-4; test: Growth inhibition of human MOLT4 cells assessed tumor cell growth at 10^-5 M; in short: as §1
[51] = test system: HCC 2998; test: Growth inhibition of human HCC2998 cells assessed tumor cell growth at 10^-5 M; in short: as §1
[52] = test system: BT-549; test: Growth inhibition of human BT549 cells assessed tumor cell growth at 10^-5 M; in short: as §1
[53] = Growth inhibition of human […] cells assessed tumor cell growth at 10^-5 M; in short: as §1
[54] = test system: SNB-19; test: Growth inhibition of human SNB19 cells assessed tumor cell growth at 10^-5 M; in short: as §2
[55] = test system: NCI-H522; test: Growth inhibition of human NCI-H522 cells assessed tumor cell growth at 10^-5 M; in short: as §1
[56] = test system: SF-295; test: Growth inhibition of human SF295 cells assessed tumor cell growth at 10^-5 M; in short: as §1
[57] = test system: A498; test: Growth inhibition of human A498 cells assessed tumor cell growth at 10^-5 M; in short: as §1
[58] = test system: 786-0; test: Growth inhibition of human 786-0 cells assessed tumor cell growth at 10^-5 M; in short: as §1
[59] = test system: CCRF-CEM; test: Growth inhibition of human CCRF-CEM cells assessed tumor cell growth at 10^-5 M; in short: as §1

## C=CCn1cc(/C=C2\C(=O)N(c3c(Cl)cccc3Cl)c3ccccc32)c2ccccc21
[1]
  Activity: 98.2%
[2]
  Activity: 100.4%
[3]
  Activity: 48.8%
[4]
  Activity: 77.4%
[5]
  Activity: 102.6%
[6]
  Activity: 95.2%
[7]
  Activity: 80.5%
[8]
  Activity: 68.7%
[9]
  Activity: 85.4%
[10]
  Activity: 69.8%
[11]
  Activity: 96.2%
[12]
  Activity: 94.9%
[13]
  Activity: 63.1%
[14]
  Activity: 100.8%
[15]
  Activity: 58.2%
[16]
  Activity: 63.9%
[17]
  Activity: 93.4%
[18]
  Activity: 72.1%
[19]
  Activity: 72.6%
[20]
  Activity: 98.9%
[21]
  Activity: 92.2%
[22]
  Activity: 83.7%
[23]
  Activity: 116%
[24]
  Activity: 111.6%
[25]
  Activity: 53.6%
[26]
  Activity: 71.5%
[27]
  Activity: 87%
[28]
  Activity: 84.7%
[29]
  Activity: 60.9%
[30]
  Activity: 83.7%
[31]
  Activity: 93.3%
[32]
  Activity: 88.2%
[33]
  Activity: 44.8%
[34]
  Activity: 64.8%
[35]
  Activity: 66.4%
[36]
  Activity: 79.1%
[37]
  Activity: 86.9%
[38]
  Activity: 101.7%
[39]
  Activity: 86.4%
[40]
  Activity: 56.7%
[41]
  Activity: 93.3%
[42]
  Activity: 80.5%
[43]
  Activity: 89.3%
[44]
  Activity: 83.4%
[45]
  Activity: 84.6%
[46]
  Activity: 96.3%
[47]
  Activity: 109.8%
[48]
  Activity: 90.7%
[49]
  Activity: 78.4%
[50]
  Activity: 71.8%
[51]
  Activity: 92.3%
[52]
  Activity: 127.4%
[53]
  Activity: 86.7%
[54]
  Activity: 97.4%
[55]
  Activity: 88.3%
[56]
  Activity: 95.1%
[57]
  Activity: 107.5%
[58]
  Activity: 86.2%

## CC1=NN(c2cccc(Cl)c2)C(=O)/C1=C\c1c[nH]c2ccccc12
[1]
  Activity: 99.61%
[3]
  Activity: 103.61%
[4]
  Activity: 107.91%
[5]
  Activity: 120.43%
[6]
  Activity: 109.06%
[7]
  Activity: 79.28%
[8]
  Activity: 83.26%
[9]
  Activity: 114.3%
[10]
  Activity: 99.88%
[11]
  Activity: 106.34%
[12]
  Activity: 200.78%
[13]
  Activity: 103.49%
[14]
  Activity: 108.89%
[16]
  Activity: 83.89%
[17]
  Activity: 124.41%
[18]
  Activity: 72.8%
[19]
  Activity: 102.28%
[20]
  Activity: 98.5%
[21]
  Activity: 100.44%
[22]
  Activity: 117.91%
[59]
  Activity: 142.91%
[23]
  Activity: 122.98%
[24]
  Activity: 122.84%
[25]
  Activity: 128.85%
[26]
  Activity: 91.42%
[27]
  Activity: 76.77%
[28]
  Activity: 99.91%
[29]
  Activity: 155.88%
[30]
  Activity: 106.96%
[31]
  Activity: 99.54%
[32]
  Activity: 105.19%
[33]
  Activity: 101.89%
[34]
  Activity: 109.9%
[36]
  Activity: 104.32%
[38]
  Activity: 121.25%
[40]
  Activity: 88.75%
[41]
  Activity: 104.9%
[42]
  Activity: 84.34%
[43]
  Activity: 76.22%
[44]
  Activity: 72.74%
[45]
  Activity: 101.48%
[46]
  Activity: 114.52%
[48]
  Activity: 107.69%
[49]
  Activity: 83.26%
[50]
  Activity: 159.76%
[51]
  Activity: 88.48%
[52]
  Activity: 117.3%
[53]
  Activity: 103.27%
[54]
  Activity: 111.33%
[56]
  Activity: 116.2%
[57]
  Activity: 100.75%
[58]
  Activity: 98.46%
